Measurements pooled from the literature.

Compound | system | conditions | AUC(0-t)
CC(C)(Nc1nc(-c2ccccn2)nc2ccccc12)c1ccccn1 | female BALB/c mouse, plasma | intravenous, 1 mg/kg | 1.45 µg·h/mL
Cc1nc(-c2cnc(NC(C)C)n(C)c2=O)ccc1Oc1ccnc(-c2cnn(C)c2)c1 | female mouse, plasma | oral, 30 mg/kg, single dose | 179 µg·h/mL
COc1nc(-c2cc(C)c(N[C@@H](C)c3c(F)cc(F)cc3F)nn2)ccc1-n1cnc(C)c1 | male CD-1 mouse, plasma | intravenous, 1 mg/kg, single dose | 2.5 µg·h/mL
CCc1cc(OC)c2nccc(N3CCc4c(cc(Cn5ccnc5)cc4-c4cn(C)nc4C(F)(F)F)C3=O)c2c1 | male CD-1 mouse, plasma | oral, 50 mg/kg | 106 µg·h/mL
CNCCN(C)c1cc(C#N)cc(CCc2cc(C)cc(N)n2)c1 | male BALB/c mouse, plasma | oral, 10 mg/kg | 0.162 µg·h/mL
CN1CCC[C@H](CN2c3ccccc3Sc3ccccc32)C1.Cl | mouse, plasma | intraperitoneal, 32 mg/kg, single dose | 6.92 µg·h/mL
Cc1ccc2cncc(N3CCc4c(cc(Cn5ccnc5)cc4-c4cn(C)nc4C(F)(F)F)C3=O)c2c1 | male CD-1 mouse, plasma | intravenous, 3 mg/kg | 3.84 µg·h/mL
COc1ccc2nc(-c3ccccn3)c(N(C)c3ccc(F)cc3)n2c1 | male CD-1 mouse, plasma | oral, 50 mg/kg, fasted | 0.953 µg·h/mL
CN1CCN(CC2CCN(c3nccc4[nH]c(-c5cc(F)cc(F)c5)nc34)CC2)CC1 | mouse, blood | intravenous, 2 mg/kg | 2420 nM·h
CNC(=O)c1cc(Oc2ccc(NC(=O)Nc3ccc(Cl)c(C(F)(F)F)c3)c(F)c2)cc[n+]1[O-] | mouse, plasma | oral, 10 mg/kg, single dose | 1.93 µg·h/mL
Cc1c2c(n(-c3ccc(F)cc3Cl)c1-c1ccc(OS(=O)(=O)CCC(F)(F)F)cc1)CCN(N1CCCCC1)C2=O | mouse, plasma | oral, 6 µmol/kg, single dose | 890 nM·h
C=CC(=O)N1CC2CC(n3nc(-c4ccc(C(=O)Nc5ccccn5)cc4)c4c(N)ncnc43)CC2C1 (stereo not shown) | SCID mouse, plasma | oral, 5 mg/kg | 1.12 µg·h/mL
COc1nc(-c2cc(C)c(N[C@@H](C)c3cc(F)cc(F)c3)nn2)ccc1-n1cnc(C)c1 | male CD-1 mouse, plasma | intravenous, 1 mg/kg, single dose | 1.94 µg·h/mL
CC[C@H](C)[C@@H]1NC(=O)[C@@](C)(NC(=O)[C@H](CCCNC(=N)N)NC(=O)[C@H](CC(C)C)NC(=O)[C@@H](NC(=O)[C@H](CCC(N)=O)NC(=O)[C@H](CC(C)C)NC(C)=O)[C@@H](C)O)CCCC=CCCC[C@@](C)(C(=O)N[C@@H](CC(C)C)C(=O)N[C@@H](Cc2ccc3ccccc3c2)C(N)=O)NC(=O)[C@H](CCCNC(=N)N)NC(=O)[C@H](CCC(N)=O)NC1=O | male BALB/c mouse, plasma | intravenous, 10 mg/kg | 233 µg·h/mL
CCOC(=O)c1sc(Nc2ncccn2)nc1-c1ccccn1 | male CD-1 mouse, plasma | intravenous, 2 mg/kg | 0.448 µg·h/mL
CCc1ccc(Cc2cc([C@@H]3O[C@H](CO)[C@@H](O)[C@H](O)[C@H]3O)cc3c2CCC3)cc1 | male C57BL/6 mouse, plasma | intravenous, 1 mg/kg | 1.44 µg·h/mL
CN1CCN(c2nccc3nc(-c4ccc(F)c(F)c4)[nH]c23)CC1 | mouse, blood | oral, 5 mg/kg | 3250 nM·h
CCc1cc(C(=O)NC)c2nccc(N3CCc4c(cc(Cn5ccnc5)cc4-c4cn(C)nc4C(F)(F)F)C3=O)c2c1 | male CD-1 mouse, plasma | intravenous, 3 mg/kg | 4.18 µg·h/mL
O=S(=O)(c1ccc(-c2ccc3nccc(Nc4ccncn4)c3c2)cc1)N1CCOCC1 | female BALB/c mouse, plasma | intraperitoneal, 10 mg/kg | 9.51 µg·h/mL
